SUMO Mot1 rescue: yeast Mot1-301 growth rescue at high temperature, primary screen, SUMOylation pathway inhibitor project, S. cerevisiae, ATP luminescence, 38.5C | S. cerevisiae Mot1-301 growth rescue; percent above DMSO median, 100 means doubled | growth rescue, % at 18.8 µM | 320,000 tested, 1% active | AID 2716, 2010;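 active = every valid replicate shows activation above 250% relative to neutral control wells; inactive = the rest, any valid replicate at or below 250%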
Efflux pump inh: inhibitors of Candida efflux pumps in yeast, primary screen, S. cerevisiae, Nile Red, multiplex. S. cerevisiae Candida pump triplex. inhibition, % at 10 µM. 330,000 tested, 0.44% active. AID 485275, 2010;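 active = plate passing quality check with inhibition over a set limit, or well fluorescence over plate mean plus 4 SD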;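 also: Nile Red retained in pooled yeast measured as flow cytometry median fluorescence; higher means more Nile Red kept so more efflux inhibition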
RTF Ca sens inh: cardiac RTF calcium sensitivity inhibitors, primary screen, biochemical, IANBD-TnC fluorescence, EC70 calcium; IANBD-labeled cardiac RTF, Ca2+ fluorescence; AID 493244, 2011; 340,000 tested, 0.12% active; inhibition, % at 7.15 µM;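 active = inhibition above the mean inhibition of all tested compounds plus 3 SD, cut at about 17% in these data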;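 also: assay run at fixed EC70 calcium of 1.6 mM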
ARNT-TACC3 inh: disruptors of ARNT/TACC3 protein interaction, primary screen, biochemical, AlphaScreen, single concentration. AlphaScreen His-ARNT PAS-B/GST-TACC3 binding, luminescence; TACC3 fragment carries E629A point mutation. inhibition, % at 9.99 µM. 390,000 tested, 0.66% active;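 active = mean inhibition of replicates at least 50% and at least half of replicates each reaching 50%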
RTF Ca sens act: cardiac RTF calcium sensitivity activators, primary screen, biochemical, IANBD-TnC fluorescence, EC20 calcium. Troponin I, cardiac muscle (Homo sapiens) + Troponin T, cardiac muscle (Homo sapiens) + …. activation, % at 7.2 µM. AID 493008, 2010. 340,000 tested, 0.24% active. IANBD-labeled TnC RTF fluorescence at EC20 calcium; 0% EC20 calcium, 100% full calcium;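 active = activation above the mean over all tested compounds plus 3 SD, cut at about 30% in these data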;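 also: rise in fluorescence read as greater calcium sensitivity of cardiac thin filaments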
UCH37 DUB inh: inhibitors of human UCH37 deubiquitinase, primary screen, biochemical, Ub-AMC cleavage, fluorescence; Ubiquitin carboxyl-terminal hydrolase isozyme L5 (Homo sapiens), Q9Y5K5; purified proteasome/UCH37; inhibition, % (test concentration not listed); 330,000 tested, 0.33% active;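 active = mean inhibition over replicate wells above about 20%, limit read from the data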
Target sequence (Q9Y5K5 whole entry, looked up): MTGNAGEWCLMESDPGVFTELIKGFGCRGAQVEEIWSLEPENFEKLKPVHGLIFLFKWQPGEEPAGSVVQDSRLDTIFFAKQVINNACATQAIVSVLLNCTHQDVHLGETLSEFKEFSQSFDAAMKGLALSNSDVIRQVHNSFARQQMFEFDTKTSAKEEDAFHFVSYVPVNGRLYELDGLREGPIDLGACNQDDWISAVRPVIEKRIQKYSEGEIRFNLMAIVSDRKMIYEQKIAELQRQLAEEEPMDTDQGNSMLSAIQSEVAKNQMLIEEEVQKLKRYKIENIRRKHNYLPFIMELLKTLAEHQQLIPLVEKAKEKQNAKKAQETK
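Material: human UCH37 enzyme supplied as purified proteasome complex / Amount: 0.15 nM proteasome as dispensed / Buffer or medium: pH 7.4 Tris-HCl (50 mM) with ovalbumin, ATP-MgCl2, DTT / Times: preincubation 30 min, reaction 25 min, room temperature / Technique: AMC fluorescence from Ub-AMC cleavage, excitation 355 nm, emission 460 nm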
Numbers stand for hits; n = inactive; x = not tested or not shown; + = active, no number. Most compounds without a hit are left out; they make up all but 2.1% or so of the library.

SMILES	SUMO Mot1 rescue	Efflux pump inh	RTF Ca sens inh	ARNT-TACC3 inh	RTF Ca sens act	UCH37 DUB inh
Cc1ccc(O)c(C(=O)c2cc(C#N)c(=O)n(-c3nccs3)c2)c1	n	n	n	n	69	n
Cc1cc(C(=O)NN=C2CCCC(=O)C2)c2ccccc2n1	x	x	x	x	x	n
O=C(c1ccc2ccccc2c1)N1CCN(c2ccc(C(F)(F)F)cn2)CC1	315.8	n	n	n	n	n
Nc1ccc(S(=O)(=O)NNC(=O)C(=O)NNc2ccccn2)cc1	n	n	n	74	n	n
O=C(NN=C1CCCC1)c1cc(Br)ccc1O	n	n	n	n	n	n
CN(C)C1CCN(Cc2cc(COCc3ccccc3)c3cccnc3c2O)C1 (stereo not drawn)	n	n	n	75.3	n	n
COc1cc(/C=C(\C#N)C(=O)c2ccc(O)c(O)c2)cc(I)c1O	n	n	n	51.1	n	n
O=C(NN=Cc1cccnc1)c1ccccc1Br	x	x	x	x	x	n
O=C(O)CCCN1C(=O)/C(=C/c2cn(-c3ccccc3)nc2-c2cccs2)SC1=S	x	x	n	n	31	n
O=C(CSc1nnc(SCc2cccc3ccccc23)s1)NN=Cc1c[nH]c2ccccc12	x	x	x	x	x	n
CCn1c(SCC(=O)NN=C/C=C/c2ccco2)nnc1-c1ccc(OC)cc1	x	x	x	x	x	n
CCOC(=O)C1=C(C)N=c2sc(=Cc3cccc([N+](=O)[O-])c3O)c(=O)n2C1c1ccc(OC)cc1OC (stereo not drawn)	x	x	x	x	x	n
Oc1c(Cl)cc(CN2CCCCC2)c2cccnc12	n	n	n	77	n	x
COc1cccc(/C(O)=C2/C(=O)C(=O)N(CCN(C)C)C2c2ccc(Br)cc2)c1 (stereo not drawn)	n	n	n	x	n	n
COc1ccc(Br)cc1C(C[N+](=O)[O-])c1c(N)n(C)c(=O)n(C)c1=O (stereo not drawn)	330.4	n	n	n	n	n
CSc1ccc(NN=C(C#N)S(=O)(=O)C(C)(C)C)cc1	x	x	x	x	x	n
CCCN(CCC)CCNC(=O)c1cc2c(=O)n(C)c3ccccc3c2n1C	323	n	n	x	n	n
Cc1ccccc1N(CC(=O)NN=Cc1cc(C)n(-c2ccccc2C)c1C)S(C)(=O)=O	x	x	x	x	x	n
COc1ccccc1CNc1nc(=S)[nH]c2cc(OC)c(OC)cc12	n	n	n	53	n	n
CCN1C(=O)CC(C(=O)NC)SC1=Nc1cc(Cl)c(O)c(Cl)c1 (stereo not drawn)	n	n	n	23	n	n
Cc1nn(-c2ccccc2)c(Cl)c1C=NNc1ccc(S(=O)(=O)Nc2ccccc2C(=O)O)cc1[N+](=O)[O-]	x	x	x	x	x	23
CCOc1cc(C2NC(=O)NC(C)=C2C(=O)OCc2ccccc2)ccc1O (stereo not drawn)	n	n	n	44	n	n
O=C([C@@H]1[C@@H](CO)[C@@H]2Cn3c(cccc3=O)[C@@H]2N1CCC(F)(F)F)N1CCCCC1	x	x	x	9.3	x	x
COC(=O)c1ccc(C2/C(=C(\O)c3cccc(OC)c3)C(=O)C(=O)N2CCCN(C)C)cc1 (stereo not drawn)	n	n	n	59	n	n
COc1ccc(-c2[nH]ncc2C=NNC(=O)c2ccc(C(C)(C)C)cc2)cc1OC	x	x	x	x	x	n
SMILES	SUMO Mot1 rescue	Efflux pump inh	RTF Ca sens inh	ARNT-TACC3 inh	RTF Ca sens act	UCH37 DUB inh
O=C(NNC(=S)Nc1cccc2ccccc12)c1cccc(Br)c1	n	n	n	29	n	n
Cn1c(-c2ccccc2)cc2ccccc21	n	n	n	n	n	n
S=C(NCCc1ccccc1)N1CCc2ccccc2C1	n	n	n	x	n	22
CCCCCC(=NNC(=O)Nc1ccccc1)c1ccccc1	x	x	x	x	x	n
NC(=O)c1c(NC(=O)c2ccc([N+](=O)[O-])o2)sc2c1CCCC2	n	n	n	x	n	n
CC1(C)S[C@@H]2[C@H](NC(=O)Cc3ccccc3)C(=O)N2[C@H]1C(=O)O	n	n	n	n	n	n
CCCc1[nH]n(-c2ccc([N+](=O)[O-])cc2)c(=O)c1C=NCCc1c[nH]c2ccccc12	n	n	n	x	n	n
Cn1c(=O)c2c(nc(N3CCc4ccccc4C3)n2Cc2ccccc2F)n(C)c1=O	n	n	n	n	n	n
O=[N+]([O-])c1cc(CN2CCCC2)c2cccnc2c1O	n	n	n	77	n	x
CCCCN(C)C(=O)CCC(=O)Nc1ccc2nc(N3CCOCC3)cc(C)c2c1	n	n	n	n	n	n
O=C(Nn1cc(C(=O)Nc2ccc(F)cc2F)c2ccccc2c1=O)c1cnccn1	n	n	n	65	n	x
COc1ccc(C=NNC(=O)c2ccc(Br)cc2)cc1Cn1cc(Cl)cn1	x	x	x	x	x	n
COc1cc2[nH]c(=S)nc(NCc3cccs3)c2cc1OC	n	n	n	n	n	n
O=C(NN1C(=O)/C(=C/C=C/c2ccco2)SC1=S)c1ccccc1O	n	2.0	n	n	n	n
Cc1cc(C(=O)COC(=O)c2ccc(Cl)c(S(N)(=O)=O)c2)c(C)n1CC1CCCO1 (stereo not drawn)	331.0	n	n	n	n	n
O=[N+]([O-])c1ccccc1S(=O)(=O)Oc1ccccc1C=Nn1cnnc1	x	x	x	x	x	n
Cc1ccc(NC2=C(N3CCCCC3)C(=O)c3ccccc3C2=O)cc1	n	n	n	n	n	23
Cc1cccc(C(=O)Oc2c(Br)cc(Br)cc2C=NNC(=O)c2ccncc2)c1	x	x	x	x	x	n
Cn1cccc1CC(=O)NN=Cc1cccc([N+](=O)[O-])c1	x	x	x	x	x	n
COCCNC(=O)C(=O)NN=C(C)CC(=O)Nc1cccnc1	x	x	x	x	x	n
O=C1CC(c2ccc(F)cc2)CC(O)=C1C=NCCN1CCNCC1 (stereo not drawn)	301	n	n	n	n	n
Cc1ccc(Cn2nnc3c(=O)[nH]c(C4CCN(S(=O)(=O)c5cc(C)ccc5C)CC4)nc32)cc1	n	n	n	n	n	n
Cc1cc(C)cc(OCC(=O)NNC(=O)c2ccccn2)c1	n	n	n	68	n	n
CN(C1=C(N2CCCCC2)C(=O)c2ccccc2C1=O)c1ccccc1	n	n	n	47	n	n
CNC(=S)NN=C(C)c1cccc([N+](=O)[O-])c1	x	x	x	x	x	n
SMILES	SUMO Mot1 rescue	Efflux pump inh	RTF Ca sens inh	ARNT-TACC3 inh	RTF Ca sens act	UCH37 DUB inh
CC(=NNC(=S)NCc1ccccc1)c1ccc(C)o1	x	x	x	x	x	n
CCN(CC)c1ccc(/C=C(/C#N)c2nc3ccccc3[nH]2)c(OC(C)C)c1	n	n	n	n	147.6	n
COc1ccc(NC(=O)CSCC(=O)N2CCCc3ccccc32)cc1	n	n	n	n	n	n
O=C(O)c1cccnc1C(=O)O	n	n	n	50	n	n
COc1ccc2c(c1)cc(C(=O)N[C@H](C(=O)N1CCC[C@H]1C(=O)O)C(C)C)n2C	418.7	n	n	n	n	n
Cc1cccc(CSc2nnc(-c3ccccn3)n2N)c1	n	n	n	45	n	n
CC(=NNc1nc(N2CCOCC2)nc(N2CCOCC2)n1)c1cccs1	x	x	x	x	x	n
COc1cc(C=NNC(=S)NN=Cc2cc(OC)c(OC)c(OC)c2)cc(OC)c1OC	x	x	x	x	x	n
Oc1ccc(CN2CCN(c3ccccc3)CC2)c2cccnc12	n	n	n	n	n	n
CC1Cc2ccccc2N1CC(=O)Nc1cccc(S(N)(=O)=O)c1 (stereo not drawn)	n	n	n	n	n	n

Bioassay records (PubChem BioAssay)
